Experimental data reported in ChEMBL document CHEMBL4602607, “Hit-to-Lead Optimization of Benzoxazepinoindazoles As Human African Trypanosomiasis Therapeutics” (J Med Chem, 2020).

What was measured:
[1] = Intrinsic clearance in rat hepatocytes assessed per 10^6 cells by LC-MS/MS analysis; assay type: ADME, cell-based, Hepatocyte
Method in brief: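 Rat hepatocyte incubation, samples analysed by LC/MS/MS; intrinsic clearance reported in µL/min/1 million cells.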

[2] = Distribution coefficient, logD of compound; assay type: physicochemical; conditions: octanol/water
[3] = Cmax in NMRI mouse at 10 mg/kg, ip measured up to 24 hrs by LC-MS/MS analysis; assay type: ADME, organism-based; parameters: dose 10 mg/kg, route intraperitoneal; conditions: in vivo
[4] = Half life in NMRI mouse at 10 mg/kg, ip measured up to 24 hrs by LC-MS/MS analysis; assay type: ADME, organism-based; conditions: in vivo
[5] = Ratio of drug concentration in brain to blood in NMRI mouse at 10 mg/kg, ip measured at 0.5 hrs by LC-MS/MS analysis; assay type: ADME, organism-based; conditions: brain and blood, read-out: BBR
[6] = Ratio of drug concentration in brain to blood in NMRI mouse at 10 mg/kg, ip measured at 4 hrs by LC-MS/MS analysis; assay type: ADME, organism-based; conditions: brain and blood, read-out: BBR
in vivo = conditions: NMRI, mouse, ip, 10 mg/kg
[7] = Intrinsic clearance in human liver microsomes assessed per mg protein by LC-MS/MS analysis; assay type: ADME, Microsome

hepatocyte CLint [1] [µL/min/10^6 cells] | logD [2] | SMILES | other results
16 | 3.4 | CN1CCN(c2cc(-c3cc4c5c(n[nH]c5c3)Nc3ccccc3O4)nc(N)n2)CC1 | 
44 | > 4.4 | CN(C)c1cc(-c2cc3c4c(n[nH]c4c2)Nc2ccccc2O3)nc(N)n1 | 
26 |  | CCNc1cc(-c2cc3c4c(n[nH]c4c2)Nc2ccccc2O3)nc(N)n1 | 
73 | 3.8 | Nc1cc(-c2cc3c4c(n[nH]c4c2)Nc2ccccc2O3)ncn1 | 
41.4 |  | COCc1cc(-c2cc3c4c(n[nH]c4c2)Nc2ccccc2O3)nc(N)n1 | 
56 | 4.1 | Nc1ccnc(-c2cc3c4c(n[nH]c4c2)Nc2ccccc2O3)n1 | 
29 | > 3.9 | CN(C)c1nccc(-c2cc3c4c(n[nH]c4c2)Nc2ccccc2O3)n1 | 

More lines, now with the values behind:

SMILES | hepatocyte CLint [1] [µL/min/10^6 cells] | logD [2] | other results
Cn1nc2c3c(cc(-c4ccnc(N)n4)cc31)Oc1ccccc1N2 | 12 | > 4.3 | Cmax [3]: 615 ng/mL; t1/2 [4]: 63.6 min; Kp at 0.5 h [5]: 2.39; Kp at 4 h [6]: 2.12; Tmax at 24 h (in vivo): 15 to 300 min
CC(C)Nc1cc(-c2cc3c4c(n[nH]c4c2)Nc2ccccc2O3)nc(N)n1 | 32 | 4.9 | 
CCOc1cc(-c2ccnc(N)n2)cc2[nH]nc(N)c12 |  | 1.7 | CLH [7]: 25 µL/min; Cmax [3]: 3603 ng/mL; t1/2 [4]: 53.6 min; Kp at 0.5 h [5]: 0.155; Kp at 4 h [6]: 0.214; Tmax at 24 h (in vivo): 15 to 300 min
Nc1cccc(-c2cc3c4c(n[nH]c4c2)Nc2ccccc2O3)n1 | 220 | 3.7 | 
Nc1nccc(-c2cc3c4c(n[nH]c4c2)N[C@@H]2CCC[C@H]2O3)n1 |  |  | hepatocyte CLint ([1]; read-out: CLH): 52 µL/min/1e6 cells; logD ([2]; read-out: logD): 2.8
CNc1cc(-c2cc3c4c(n[nH]c4c2)Nc2ccccc2O3)nc(N)n1 | 45 | > 4.2 | 
CNc1nccc(-c2cc3c4c(n[nH]c4c2)Nc2ccccc2O3)n1 | 45 | 3.8 | 
c1ccc2c(c1)Nc1n[nH]c3cccc(c13)O2 | 47 |  | logD ([2]; read-out: logD): > 4
Nc1nc(-c2cc3c4c(n[nH]c4c2)Nc2ccccc2O3)cc(N2CCCCC2)n1 | 25 | 4.6 | 
c1ccc2c(c1)Nc1n[nH]c3cc(-c4ccncn4)cc(c13)O2 | 68 | 3.5 | 
